Measurements as given in ChEMBL document CHEMBL1138954, “Cyclobutane derivatives as potent NK1 selective antagonists” (Bioorg Med Chem Lett, 2006).
pKi: −log10 of the molar value.

What was measured:
Substance-P receptor = Substance-P receptor (Homo sapiens, UniProt P25103); assay: Displacement of [3H]Sar-Met substance P from human recombinant NK1 receptor expressed in CHO cells; format: cell-based
Summary of the method: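 Membranes from CHO cells expressing recombinant human NK1 receptor. Radioligand was [³H]-Sar-Met substance P at about its experimentally derived Kd. Ki was calculated with the Cheng–Prusoff equation. Values are the mean of two or three independent determinations.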

Meriones unguiculatus = assay: Inhibition of GR-73632-induced foot tapping in Mongolian gerbil at 1 mg/kg, po after 4 hrs; format: functional
Summary of the method: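 Female Mongolian gerbils were dosed orally in 0.4% methylcellulose/distilled water before icv injection of GR73632 (3 pmol in 5 μl). After recovery from anaesthesia, animals were placed in clear boxes for 5 min. Duration of rhythmic hind-foot tapping was timed and expressed as percent decrease (% inhibition).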

[1] = target: T1, Substance-K receptor (Homo sapiens) (UniProt P21452); assay: Inhibition of [3H]neurokinin A binding to human recombinant NK2 receptor in CHO cells at 3 uM; format: cell-based
T1 sequence (whole entry): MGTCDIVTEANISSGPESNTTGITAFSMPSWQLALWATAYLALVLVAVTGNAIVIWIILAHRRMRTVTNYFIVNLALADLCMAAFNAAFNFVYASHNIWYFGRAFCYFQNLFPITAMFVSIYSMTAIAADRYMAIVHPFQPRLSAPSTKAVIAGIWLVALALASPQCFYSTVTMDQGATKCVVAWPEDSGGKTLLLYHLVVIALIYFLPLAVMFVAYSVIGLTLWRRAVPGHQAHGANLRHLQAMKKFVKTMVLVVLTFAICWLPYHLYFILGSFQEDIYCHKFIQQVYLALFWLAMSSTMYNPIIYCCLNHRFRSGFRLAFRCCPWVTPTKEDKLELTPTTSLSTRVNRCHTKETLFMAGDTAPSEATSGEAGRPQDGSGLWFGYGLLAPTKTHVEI
Summary of the method: (§1)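 Competition binding used membranes of CHO cells carrying recombinant human NK2 receptor. [³H]neurokinin A was the ligand, at a concentration near its experimentally derived Kd. Data are the average of two or three independent determinations.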

Neuromedin-K receptor [2] = target: T2, Neuromedin-K receptor (Homo sapiens, UniProt P29371); assay: Displacement of [125I]neurokinin B from human recombinant NK3 receptor in CHO cells
T2 sequence (P29371 whole entry): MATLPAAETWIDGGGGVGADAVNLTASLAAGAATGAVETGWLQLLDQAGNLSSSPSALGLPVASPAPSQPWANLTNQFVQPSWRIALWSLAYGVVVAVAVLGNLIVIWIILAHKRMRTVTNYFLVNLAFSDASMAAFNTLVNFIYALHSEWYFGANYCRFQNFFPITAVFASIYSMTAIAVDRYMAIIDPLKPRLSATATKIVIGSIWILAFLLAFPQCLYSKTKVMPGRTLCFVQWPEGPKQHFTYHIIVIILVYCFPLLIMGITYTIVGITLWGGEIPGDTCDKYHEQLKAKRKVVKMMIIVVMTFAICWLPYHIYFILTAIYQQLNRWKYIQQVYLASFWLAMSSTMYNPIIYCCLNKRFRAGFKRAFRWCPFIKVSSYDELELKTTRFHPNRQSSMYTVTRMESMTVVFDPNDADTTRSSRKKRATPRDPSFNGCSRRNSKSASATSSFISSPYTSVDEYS

Neuromedin-K receptor [3] = target: T2, Neuromedin-K receptor; assay: Displacement of [3H]neurokinin B from human recombinant NK3 receptor in CHO cells; format: cell-based; details: in the assay text read “[125I]neurokinin B” for “[3H]neurokinin B”
Summary of the method: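 Membrane preparations came from CHO cells expressing recombinant human NK3 receptor. Labelled neurokinin B ligand was used near its experimentally derived Kd. Ki was obtained by the Cheng–Prusoff equation. Values are the average of two or three independent determinations.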

[4] = target: T1, Substance-K receptor (Homo sapiens); assay: Inhibition of [3H]neurokinin A binding to human recombinant NK2 receptor in CHO cells at 0.3 uM; format: cell-based; summary of the method: as §1

Chain of Substance-P receptor (P25103 whole entry): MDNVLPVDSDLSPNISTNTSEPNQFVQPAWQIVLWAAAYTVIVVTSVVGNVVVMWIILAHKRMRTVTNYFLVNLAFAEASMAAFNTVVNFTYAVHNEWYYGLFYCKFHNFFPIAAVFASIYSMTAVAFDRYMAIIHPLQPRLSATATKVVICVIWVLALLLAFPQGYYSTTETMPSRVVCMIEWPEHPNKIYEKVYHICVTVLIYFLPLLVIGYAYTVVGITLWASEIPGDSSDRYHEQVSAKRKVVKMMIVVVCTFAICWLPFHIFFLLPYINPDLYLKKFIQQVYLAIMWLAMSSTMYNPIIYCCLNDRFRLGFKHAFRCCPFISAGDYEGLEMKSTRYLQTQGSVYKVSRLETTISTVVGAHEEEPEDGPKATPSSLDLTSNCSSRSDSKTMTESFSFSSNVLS

| SMILES | pKi (Substance-P receptor) | inhibition [1] [%] | pKi (Neuromedin-K receptor [2]) | pKi (Neuromedin-K receptor [3]) | inhibition [4] [%] | inhibition in vivo at 1 mg/kg (Meriones unguiculatus) [%] |
| --- | --- | --- | --- | --- | --- | --- |
| CNC(=O)[C@]1(N)C[C@@](CO[C@H](C)c2cc(C(F)(F)F)cc(C(F)(F)F)c2)(c2ccccc2)C1 | 9.00 |  |  | 5.70 | 1.2 | 98 |
| CNC(=O)[C@]1(N)C[C@](CO[C@H](C)c2cc(C(F)(F)F)cc(C(F)(F)F)c2)(c2ccccc2)C1 | 9.30 |  |  |  |  | 58 |
| C[C@@H](OCC1(c2ccccc2)CC(NCc2ccccc2)C1)c1cc(C(F)(F)F)cc(C(F)(F)F)c1 (stereo partly drawn) | 9.52 |  |  |  |  | 25 |
| C[C@@H](OC[C@]1(c2ccccc2)C[C@](N)(C(=O)N2CCCC2)C1)c1cc(C(F)(F)F)cc(C(F)(F)F)c1 | 8.89 |  |  |  |  | 13 |
| C[C@@H](OCC1(c2ccccc2)CC(N)C1)c1cc(C(F)(F)F)cc(C(F)(F)F)c1 (stereo partly drawn) | 10.70 | 25 |  | 5.39 |  | 21 |
| C[C@@H](OC[C@]1(c2ccccc2)C[C@](N)(C(N)=O)C1)c1cc(C(F)(F)F)cc(C(F)(F)F)c1 | 9.00 |  |  |  |  | 81 |
| C[C@@H](OC[C@]1(c2ccccc2)C[C@H](N2CCCC2=O)C1)c1cc(C(F)(F)F)cc(C(F)(F)F)c1 | 9.52 |  |  |  |  | 3 |
| C[C@@H](OCC1(c2ccccc2)CC(NCc2n[nH]c(O)n2)C1)c1cc(C(F)(F)F)cc(C(F)(F)F)c1 (stereo partly drawn) | 9.30 |  |  |  |  | 22 |
| C[C@@H](OC[C@]1(c2ccccc2)C[C@](N)(C(=O)N(C)C)C1)c1cc(C(F)(F)F)cc(C(F)(F)F)c1 | 8.48 |  |  |  |  | 79 |
| C[C@@H](OC[C@]1(c2ccccc2)C[C@@H](N2CCCC2=O)C1)c1cc(C(F)(F)F)cc(C(F)(F)F)c1 (mixture of isomers) | 9.40 |  |  |  |  | 41 |

Further compounds by rising pKi (Substance-P receptor), results first:

| pKi (Substance-P receptor) | inhibition [1] [%] | pKi (Neuromedin-K receptor [2]) | pKi (Neuromedin-K receptor [3]) | inhibition [4] [%] | SMILES | inhibition in vivo at 1 mg/kg (Meriones unguiculatus) [%] |
| --- | --- | --- | --- | --- | --- | --- |
| 8.62 |  |  |  |  | C[C@@H](OCC1(c2ccccc2)CC(=O)C1)c1cc(C(F)(F)F)cc(C(F)(F)F)c1 | 11 |
| 8.89 |  |  |  |  | C[C@@H](OC[C@]1(c2ccccc2)C[C@](N)(C(=O)N2CCCCC2)C1)c1cc(C(F)(F)F)cc(C(F)(F)F)c1 | 15 |
| 9.37 |  |  |  |  | C[C@@H](OC[C@]1(c2ccccc2)C[C@@](N)(C(N)=O)C1)c1cc(C(F)(F)F)cc(C(F)(F)F)c1 | 30 |
| 9.40 | 23 | 5.67 |  |  | CC(=O)N[C@H]1C[C@](CO[C@H](C)c2cc(C(F)(F)F)cc(C(F)(F)F)c2)(c2ccccc2)C1 | 25 |
| 10.00 | 26 | 6.20 |  |  | CC(=O)N[C@H]1C[C@@](CO[C@H](C)c2cc(C(F)(F)F)cc(C(F)(F)F)c2)(c2ccccc2)C1 | 23 |
